In ChEMBL document CHEMBL1152475, “Investigation of the antioxidant properties of some new 4-hydroxycoumarin derivatives” (Eur J Med Chem, 2009) one finds Activity data, which are given here for 5 molecules.

Calls of active or inactive are those of the source. The calls are words filed in the database; no cut-off is given here.

Assay [1] can be described thus: Antioxidant activity assessed as decrease in luminol-dependent chemiluminescence's scavenger index. Format: functional. A digest of the protocol:
(§1)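 Chemiluminescence run in 1 ml PBS with 0.1 mM luminol and 0.06 mM NaOCl to generate ClO⁻. Compound at several concentrations up to 10^-4 mol/L, or buffer for controls. CL recorded every 50 ms after NaOCl addition in flash mode. Scavenger index (CL-SI) expressed relative to the buffer control, set at 100%.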

A short description of assay [2]: Antioxidant activity assessed as luminol-dependent chemiluminescence at 100 uM relative to control. The format is functional. A digest of the protocol: as §1
Assay [3] in a line: Antioxidant activity assessed as luminol-dependent chemiluminescence at 1 uM. Format: functional. In a few lines: as §1
The test system of a further assay is HL-60. As to the kind of experiment: Cytotoxicity against human HL60 cells. The format is functional, cell-based.
The next assay concerns EJ. As to the kind of experiment: Cytotoxicity against human EJ cells. The format is functional, cell-based.
In a further assay the test system is HUVEC. As to the kind of experiment: Cytoprotective activity against linoleic acid hydroperoxide-induced toxicity in HUVEC cells after 3 hrs. Format: functional, cell-based. Conditions: Homo sapiens.

Turning to `CCOC(=O)C(C(C)=O)C(c1cc(OC)c(OC)c(OC)c1)c1c(O)c2ccccc2oc1=O` (stereo not given), in assay [1], the Activity entry is “Dose-dependent effect”. Further, in assay [2], the outcome was Active.
In the case of `CCOC(=O)C(C(C)=O)C(c1ccc(O)cc1)c1c(O)c2ccccc2oc1=O` (stereo not given), the outcome in assay [3] and in assay [2] was Active.
`CCOC(=O)C(C(C)=O)C(c1cccc([N+](=O)[O-])c1)c1c(O)c2ccccc2oc1=O` (stereo not given): the result with HL-60 and in the assay with EJ was Active. For the same molecule, the Activity result in assay [1] was “Dose-dependent effect”; in assay [2], 7%.
With `O=c1ccc2cc(O)c(O)cc2o1`, the outcome with HUVEC was Active.
Regarding `CCOC(=O)C(C(C)=O)C(c1ccc(C(=O)O)cc1)c1c(O)c2ccccc2oc1=O` (stereo not given), the outcome in assay [2] was Active.
